This is an account of results in ChEMBL document CHEMBL4513216, “Probing the Open Global Health Chemical Diversity Library for Multistage-Active Starting Points for Next-Generation Antimalarials” (ACS Infect Dis, 2020).

This data set in a line: Toxicity liver stage against HepG2, at 10uM. In kind it is cell-based. Set-up: test concentration 10 uM, cell line HepG2-A16-CD81EGFP. As to conditions: human, HepG2-A16-CD81EGFP cells; read-out: INHIBITION
A digest of the protocol:
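Uninfected HepG2-A16-CD81EGFP cells, 3 × 10^3 per well, 1536-well, plated on prespotted compound at 10 μM final, parasite-free screening media added to match infected plates; puromycin 10 μM positive, DMSO 0.5% negative; run in parallel with 48 h PbLuc assay at 37 °C, 5% CO2; viability by CellTiter-Glo luminescence, normalized to controls.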
As for `Cn1cc(N2CC3(CCN(Cc4cccs4)CC3)OCC2=O)cn1`, the cytotoxicity at 10 µM is -8.13%. Then `CN(C)c1cccc(C2CCCN2S(N)(=O)=O)c1` (configuration not stated), with -5.44%. `Cc1n[nH]c(C2CN(CC(=O)NCCC3=CCCCC3)CCO2)n1` (configuration not stated): the cytotoxicity at 10 µM turned out to be 12.9%.

Turning to `CCCc1cc(N(CCOC)CC(F)F)n2ncnc2n1`, the cytotoxicity at 10 µM is 4.81%. On to `CN(C)C(=O)c1ccc(C2CCCN2C(=O)c2ccccc2N(C)C)s1` (configuration not stated), for which the cytotoxicity at 10 µM amounted to 18.5%.

Consider `O=C(CNC(=O)Nc1c(F)cccc1Oc1ccccc1)NC1CC1`, for which the cytotoxicity at 10 µM amounted to 6.45%.

`Cc1c(C(C)NCC2CCCC2)cnn1-c1ccc(F)cc1F` (configuration not stated): the cytotoxicity at 10 µM came out at 9%. Turning to `CCCS(=O)(=O)NC(C)c1cccc(-n2cccn2)c1` (configuration not stated), the cytotoxicity at 10 µM stood at 3.65%. On to `CCSCc1nc(O)c2nnn(C3CCN(Cc4ccoc4)CC3)c2n1`, for which the cytotoxicity at 10 µM was 4.71%.

For `COCCS(=O)(=O)Nc1ccc(-n2cncn2)c(F)c1`, the cytotoxicity at 10 µM is -12.2%. Take `O=C1CC(N(C(=O)c2ccc(Cl)c(Cl)c2)C2CC2)C(=O)N1` (configuration not stated): the cytotoxicity at 10 µM worked out at 0.0791%.

For `CCOCC(O)CN1CCN(C(=O)Cc2cccc(C)c2)CC1` (configuration not stated), the cytotoxicity at 10 µM is -7.1%.

As to `O=C(c1ccco1)N1CCn2cc(CN3CCCC3)nc2C1`, the cytotoxicity at 10 µM is -78.9%. As to `O=C(c1cnccn1)N1C[C@@H]2CCN(c3cccnc3)C[C@@H]2C1`, the cytotoxicity at 10 µM was -65.8%. In the case of `CCN1C(=O)C[C@@H]2[C@@H]1CCN2S(=O)(=O)c1ccc(OC)cc1`, the cytotoxicity at 10 µM came to 0.434%.

Consider `Cc1cc(C(=O)N2CCCC(C(=O)c3cccs3)C2)c(=O)[nH]c1C` (configuration not stated), for which the cytotoxicity at 10 µM is -7.01%. `Cc1cc(CN2CCN(C(=O)NC(C)Cn3ccnc3)CC2)on1` (configuration not stated): the cytotoxicity at 10 µM was -7.42%. For the compound `CCn1cnc(NC(=O)N2CCC(c3ccc(Cl)cc3)C2)n1` (configuration not stated), the cytotoxicity at 10 µM stood at 0.0451%. On to `CN(C)c1ccc(CCNC(=O)C2CCC(=O)N(C3CCCC3)C2)cc1` (configuration not stated), for which the cytotoxicity at 10 µM came to 20.8%. `Cc1ccc(C)c(CS(=O)(=O)CC(=O)NCCCOC(C)C)c1`: the cytotoxicity at 10 µM is -2.51%. The figure for `CS(=O)(=O)CCSc1n[nH]c(-c2ccc3c(c2)CCC3)n1` is -2.14%. Regarding `CN1C(=O)CCCC12CCCN(C(=O)c1ccoc1)C2` (configuration not stated), the cytotoxicity at 10 µM was -4.04%. The figure for `CN(CC(=O)N1CCCC1c1cnn(C)c1)c1ccc(Cl)cn1` (configuration not stated) is -6.14%. On to `CCOC(=O)CC1CCCCN1C(=O)c1cnc(C)cn1` (configuration not stated), for which the cytotoxicity at 10 µM was found to be 0.957%. For the compound `CCNS(=O)(=O)c1cnccc1N1CCN(CCO)CC1`, the cytotoxicity at 10 µM amounted to 3.6%.

As to `CC1CCN(Cc2c(C(C)C)[nH]c3ncccc23)CC1`, the cytotoxicity at 10 µM was -6.43%. Consider `Cn1cnnc1-c1ccnc(NCc2ccc(Br)cc2)c1`, for which the cytotoxicity at 10 µM was 2.87%.

Take `Cc1nnc(NC(=O)C2CSCN2C(=O)C2CCCC2)s1` (configuration not stated): the cytotoxicity at 10 µM is -17.1%. With `CCOc1ccccc1CSCCn1nc2ccccn2c1=O`, the cytotoxicity at 10 µM was found to be 1.88%. Then `COCCCNC(=O)C1CCN(CC2(O)CCC(C)CC2)CC1` (configuration not stated), with 21.6%; and `O=C(c1ccncc1F)N1CCc2onc(COc3cccnc3)c2C1`, with -70.6%. As to `COc1cc(C2SCC(=O)Nc3n[nH]cc32)cc(OC)c1O` (configuration not stated), the cytotoxicity at 10 µM amounted to 7.85%. Regarding `CN([C@@H]1CC[C@@H](N2CCCC2)[C@@H]1O)S(=O)(=O)c1ccccc1`, the cytotoxicity at 10 µM was -4.29%. `CC(C)NC(=O)C1CCN(c2nc3nc[nH]c(=O)c3s2)CC1`: the cytotoxicity at 10 µM is -3.79%. For the compound `Cc1ccc(N2CCO[C@H]3CN(C(=O)c4cccc(C)n4)C[C@H]32)nn1`, the cytotoxicity at 10 µM was found to be 4.94%. In the case of `Cc1ccc(CNC(=O)c2nc3c(o2)CN(C(=O)c2cccnc2)C3)o1`, the cytotoxicity at 10 µM was 0.109%. In the case of `CCOc1cc2c(cc1CN1CCC3(CCCNC3=O)C1)CCC2` (configuration not stated), the cytotoxicity at 10 µM was 14.9%. Then `Cc1ccc(CN2CCC3(CC2)OC(C(=O)N(C)C)c2ccccc23)o1` (configuration not stated), with 4.34%. `CC(C)c1nn(CC(=O)N2CCCC2)c(=O)c2c1cnn2C(C)(C)C`: the cytotoxicity at 10 µM was determined as 1.12%.

Consider `Cn1nc(Cn2cccn2)c2c1CN(Cc1ccoc1)C2`, for which the cytotoxicity at 10 µM was -3.77%. Turning to `NC(=O)c1cnc(NCC(=O)NCc2ccco2)c(Cl)c1`, the cytotoxicity at 10 µM is 3.97%. For the compound `O=C1COc2ccc(C(=O)NS(=O)(=O)c3ccccc3Cl)cc2N1`, the cytotoxicity at 10 µM was -7.03%.

With `O=C(O)[C@@H]1CN(C(=O)CCC(F)(F)F)C[C@H]1c1ccncc1`, the cytotoxicity at 10 µM was 0.108%. Take `FC(F)(F)c1nc(NC2CCc3ncnn3C2)c2ccccc2n1` (configuration not stated): the cytotoxicity at 10 µM is -2.99%. Turning to `CC(=O)N1CCN(CCNS(=O)(=O)c2ccc(C)c(F)c2)CC1`, the cytotoxicity at 10 µM was -1.84%. The figure for `O=C(CN1CCOC1=O)N1CC[C@@H](c2ccc3ccccc3c2)[C@H](O)C1` is 0.562%. Consider `COCc1noc(-c2cc(Cl)c3c(c2)OCO3)n1`, for which the cytotoxicity at 10 µM was -4.05%. On to `COc1ccc(NC2CCc3c2[nH]c(=O)n(C2CCCCC2)c3=O)cc1` (configuration not stated), for which the cytotoxicity at 10 µM was 2%. As for `C=c1occc1=C1NC(c2cccc(CN3CCOCC3)c2)=NO1`, the cytotoxicity at 10 µM is -5.92%. Consider `Cc1ccc(C(=O)NCCNC(=O)c2cncnc2C(C)C)cc1F`, for which the cytotoxicity at 10 µM turned out to be 9.52%. For the compound `Cc1cc(C)n(CNc2nonc2C(N)=O)n1`, the cytotoxicity at 10 µM is -13%. As to `OC(CN(Cc1ccccc1)Cc1cscn1)c1ccco1` (configuration not stated), the cytotoxicity at 10 µM turned out to be 5.04%.

On to `CCC(CC)CN1CCC2(CCCN(c3ncccn3)C2)C1` (configuration not stated), for which the cytotoxicity at 10 µM was -83.5%. In the case of `CCCNC(=O)COc1cccc(-c2nc(C(C)C)no2)c1`, the cytotoxicity at 10 µM is -77.9%. As for `CCOC(=O)c1cnn(-c2cc(Oc3ccccc3C)ncn2)c1N`, the cytotoxicity at 10 µM was 15.8%.

In the case of `CCn1ccnc1CN1CCC(CNC(=O)c2ccc(C)nc2)C1` (configuration not stated), the cytotoxicity at 10 µM is -8.8%. `CC(C)c1nc(CN2CCOCC2)cs1`: the cytotoxicity at 10 µM is -7.49%. As for `CCc1ccccc1NCc1nc2[nH]c(C)c(C)c(=O)n2n1`, the cytotoxicity at 10 µM turned out to be 7.98%. With `Cc1cnn(CC2CCCN2C(=O)c2ccc(F)cc2Cl)c1` (configuration not stated), the cytotoxicity at 10 µM is 2.99%. `Cc1cc(C[C@@H]2COC[C@H]2NCc2ccc(Br)s2)on1`: the cytotoxicity at 10 µM is 3.6%. As to `Cc1ccc(C(=O)Nc2ccc(N(C)C)cn2)n1C`, the cytotoxicity at 10 µM is -2.48%. With `CS(=O)(=O)N1CCN(CC(O)COc2ccc(Cl)cc2)CC1` (configuration not stated), the cytotoxicity at 10 µM was -38.6%. As to `COCCN1CCc2ccccc2NCCC1=O`, the cytotoxicity at 10 µM is -2.51%. Regarding `CC(NC(=O)NCc1ccoc1)c1ccc2c(c1)CC(=O)N2` (configuration not stated), the cytotoxicity at 10 µM is -1.82%. In the case of `CC(C)(C)c1cc(NC(=O)CN2CCC(N3CCNC3=O)CC2)on1`, the cytotoxicity at 10 µM is -2.05%.

For `c1nc2c(c(C3CC3)n1)CCN(Cc1ccc3c(c1)OCO3)CC2`, the cytotoxicity at 10 µM is -17.1%.

`N#Cc1c(-c2ccccc2)csc1N`: the cytotoxicity at 10 µM came to 2.42%.

In the case of `COc1ccc([C@@H]2CN(C(=O)CCCc3cn[nH]c3)C[C@H]2N(C)C)cc1`, the cytotoxicity at 10 µM was -2.31%. Then `Cc1noc(-c2ccnc(N3CCC(N4CCCC4)CC3)c2)n1`, with 0.409%; and `CN1C[C@@H](F)[C@@H](OCc2nc3ccccc3n2C)C1`, with 0.876%. As to `CC(NCCCN1CCCN(C)CC1)C(C)(C)C` (configuration not stated), the cytotoxicity at 10 µM worked out at 29.9%. Regarding `COCCC(=O)N1CC[C@H]2C(=O)N(c3ccsc3)CCO[C@H]2C1`, the cytotoxicity at 10 µM amounted to 10.4%. The figure for `O=C(NCC1CCCO1)N1CCN(Cc2ccc3c(c2)CCO3)CC1` (configuration not stated) is -5.91%; for `COc1ccc(S(=O)(=O)Cc2cc(C)on2)cc1` it is 7.55%; for `CCn1c(CN2CCN(CCOC)CC2)nc2c(F)cccc21` it is -9.86%. Regarding `CC(C)c1cc(C(=O)N2CCN(Cc3ccsc3)CC2)n[nH]1`, the cytotoxicity at 10 µM stood at 0.0711%. Regarding `Cn1cccc1C(=O)NCc1cn2c(n1)CN(Cc1ccccn1)CC2`, the cytotoxicity at 10 µM is -115%. Take `CN1CCC(NC(=O)CC2CN(Cc3ccccc3)CCO2)CC1` (configuration not stated): the cytotoxicity at 10 µM is -22.2%. As to `O=C(Cc1noc2ccccc12)N1CCC(Nc2cccnn2)CC1`, the cytotoxicity at 10 µM was -7.85%.

With `Cc1nc(C2CCCN2CCCc2nc3ccccc3o2)no1` (configuration not stated), the cytotoxicity at 10 µM was -9.24%.

For the compound `FC(F)(F)c1ccnc(N2CCC(c3nccn3CC3CC3)CC2)n1`, the cytotoxicity at 10 µM was 3.03%. `COc1ccc2c(c1)OCC(Cc1ccc(N)nc1C)C2` (configuration not stated): the cytotoxicity at 10 µM was found to be 21.8%. Then `CN1CCOCC12CCN(Cc1nccs1)CC2`, with 6.46%; and `Cc1ccccc1OCC(=O)N1CC[C@]2(C[C@@H](OCC3CC3)CO2)C1`, with 3.1%. Consider `O=C1NCC2(CCCN(C(=O)c3c[nH]nc3C3CCCCC3)C2)O1` (configuration not stated), for which the cytotoxicity at 10 µM amounted to 8.72%. Consider `Cc1nc(CN2CCCC3(CCN(c4cnn(C)c4)C3=O)C2)cs1` (configuration not stated), for which the cytotoxicity at 10 µM amounted to 3.16%.

Consider `O=C(CCc1cc(O)no1)N1CCC(Cc2ccc(F)cc2)CC1`, for which the cytotoxicity at 10 µM is -0.505%. As to `CC1CN(C(=O)Nc2ccc(Cl)c(C(=O)NC3CC3)c2)CC(C)(C)O1` (configuration not stated), the cytotoxicity at 10 µM came out at 6.5%. Consider `O=C(c1ccc2[nH]ccc2c1)N1CCCSCC1CN1CCCC1` (configuration not stated), for which the cytotoxicity at 10 µM is 9.4%. Turning to `Cn1cc(C(=O)NC2CCN(Cc3ccn(C)c(=O)c3)CC2)cn1`, the cytotoxicity at 10 µM is -16.7%. `CCCn1ccnc1CN1C[C@@H](CN2CCCN(C)CC2)[C@@H](CO)C1`: the cytotoxicity at 10 µM is 2.81%.

`CCc1nccc(CN2CCCC(CNC(=O)c3ccccn3)C2)n1` (configuration not stated): the cytotoxicity at 10 µM came to 4.63%. For the compound `CCC(=O)N1CCC(NC(=O)c2cccc(-n3ccnc3)c2)C1` (configuration not stated), the cytotoxicity at 10 µM is 8.96%. On to `CCCn1cc(NC(=O)c2ccncc2)ccc1=O`, for which the cytotoxicity at 10 µM is -8.44%. Then `O=C1NCCN2CCN(Cc3ccc(Cl)c(Cl)c3)CC12` (configuration not stated), with -4.92%; and `CC(C)CCC(C)NC(=O)c1ccc(OCC(N)=O)cc1` (configuration not stated), with -3.59%; and `O=C(c1ccncc1)N1CCC(Cc2cnc3[nH]ccc3c2)CC1`, with -1.86%.
